Assay results taken from ChEMBL document CHEMBL4715736, “Identification of anticancer agents based on the thieno[2,3-b]pyridine and 1H-pyrazole molecular scaffolds” (2016).

Tests used:
Type in all cases: functional
A549 = experiment: Growth inhibition of human A549/ATCC cells assessed as cell growth at 0.01 uM incubated for 48 hrs by sulforhodamine B assay relative to control; conditions: read-out: Activity
Outline: (§1)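 NCI Developmental Therapeutics Program NCI60 panel. Compounds that were active in the 10 µM one-dose screen went on to dose–response testing. Growth at each concentration is expressed relative to untreated control (100%). GI50 (concentration giving 50% of maximal inhibition of proliferation) and TGI (concentration giving total growth inhibition) were derived from the curves.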

HCT-15 [1] = experiment: Growth inhibition of human HCT-15 cells assessed as cell growth at 0.01 uM incubated for 48 hrs by sulforhodamine B assay relative to control; conditions: read-out: Activity
M14 = experiment: Growth inhibition of human M14 cells assessed as cell growth at 0.01 uM incubated for 48 hrs by sulforhodamine B assay relative to control; conditions: read-out: Activity
OVCAR-3 = experiment: Growth inhibition of human OVCAR-3 cells assessed as cell growth at 0.01 uM incubated for 48 hrs by sulforhodamine B assay relative to control; conditions: read-out: Activity
OVCAR-8 = experiment: Growth inhibition of human OVCAR-8 cells assessed as cell growth at 0.01 uM incubated for 48 hrs by sulforhodamine B assay relative to control; conditions: read-out: Activity
786-0 [2] = experiment: Growth inhibition of human 786-0 cells assessed as cell growth at 0.01 uM incubated for 48 hrs by sulforhodamine B assay relative to control; conditions: read-out: Activity; outline: as §1
A498 = experiment: Growth inhibition of human A498 cells assessed as cell growth at 0.01 uM incubated for 48 hrs by sulforhodamine B assay relative to control; conditions: read-out: Activity; outline: as §1
DU-145 = experiment: Growth inhibition of human DU-145 cells assessed as cell growth at 0.01 uM incubated for 48 hrs by sulforhodamine B assay relative to control; conditions: read-out: Activity; outline: as §1
SR = experiment: Growth inhibition of human SR cells assessed as cell growth at 0.1 uM incubated for 48 hrs by sulforhodamine B assay relative to control; conditions: read-out: Activity
SF-539 [3] = experiment: Growth inhibition of human SF-539 cells assessed as cell growth at 0.1 uM incubated for 48 hrs by sulforhodamine B assay relative to control; conditions: read-out: Activity
SNB-19 = experiment: Growth inhibition of human SNB-19 cells assessed as cell growth at 0.1 uM incubated for 48 hrs by sulforhodamine B assay relative to control; conditions: read-out: Activity
786-0 [4] = experiment: Growth inhibition of human 786-0 cells assessed as cell growth at 0.1 uM incubated for 48 hrs by sulforhodamine B assay relative to control; conditions: read-out: Activity; outline: as §1
HOP-62 = experiment: Growth inhibition of human HOP-62 cells assessed as cell growth at 1 uM incubated for 48 hrs by sulforhodamine B assay relative to control; conditions: read-out: Activity
COLO 205 = experiment: Growth inhibition of human COLO 205 cells assessed as cell growth at 1 uM incubated for 48 hrs by sulforhodamine B assay relative to control; conditions: read-out: Activity; outline: as §1
SNB-75 = experiment: Growth inhibition of human SNB-75 cells assessed as cell growth at 1 uM incubated for 48 hrs by sulforhodamine B assay relative to control; conditions: read-out: Activity
SK-MEL-28 [5] = experiment: Growth inhibition of human SK-MEL-28 cells assessed as cell growth at 1 uM incubated for 48 hrs by sulforhodamine B assay relative to control; conditions: read-out: Activity
UACC-62 = experiment: Growth inhibition of human UACC-62 cells assessed as cell growth at 1 uM incubated for 48 hrs by sulforhodamine B assay relative to control; conditions: read-out: Activity
IGROV-1 [6] = experiment: Growth inhibition of human IGROV-1 cells assessed as cell growth at 1 uM incubated for 48 hrs by sulforhodamine B assay relative to control; conditions: read-out: Activity
T47D = experiment: Growth inhibition of human T47D cells assessed as cell growth at 1 uM incubated for 48 hrs by sulforhodamine B assay relative to control; conditions: read-out: Activity
NCI-H460 = experiment: Growth inhibition of human NCI-H460 cells assessed as cell growth at 100 uM incubated for 48 hrs by sulforhodamine B assay relative to control; conditions: read-out: Activity
SF-539 [7] = experiment: Growth inhibition of human SF-539 cells assessed as cell growth at 100 uM incubated for 48 hrs by sulforhodamine B assay relative to control; conditions: read-out: Activity
SK-MEL-28 [8] = experiment: Growth inhibition of human SK-MEL-28 cells assessed as cell growth at 100 uM incubated for 48 hrs by sulforhodamine B assay relative to control; conditions: read-out: Activity
UACC-257 = experiment: Growth inhibition of human UACC-257 cells assessed as cell growth at 100 uM incubated for 48 hrs by sulforhodamine B assay relative to control; conditions: read-out: Activity
SK-OV-3 = experiment: Growth inhibition of human SK-OV-3 cells assessed as cell growth at 100 uM incubated for 48 hrs by sulforhodamine B assay relative to control; conditions: read-out: Activity
MDA-MB-231 = experiment: Growth inhibition of human MDA-MB-231 cells assessed as cell growth at 100 uM incubated for 48 hrs by sulforhodamine B assay relative to control; conditions: read-out: Activity
CCRF-CEM = experiment: Growth inhibition of human CCRF-CEM cells incubated for 48 hrs by sulforhodamine B assay; outline: as §1
NCI-H226 = experiment: Growth inhibition of human NCI-H226 cells incubated for 48 hrs by sulforhodamine B assay
Outline: (§2)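 NCI60 panel at the NCI Developmental Therapeutics Program. Only compounds active in the 10 µM screen went to dose-response testing. GI50, the concentration giving 50% of maximal inhibition of proliferation, and TGI, the concentration giving total growth inhibition, were derived from the dose-response curves.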

NCI-H522 = experiment: Growth inhibition of human NCI-H522 cells incubated for 48 hrs by sulforhodamine B assay; outline: as §2
HCT-116 = experiment: Growth inhibition of human HCT-116 cells incubated for 48 hrs by sulforhodamine B assay; outline: as §2
HCT-15 [9] = experiment: Growth inhibition of human HCT-15 cells incubated for 48 hrs by sulforhodamine B assay; outline: as §2
U-251 = experiment: Growth inhibition of human U-251 cells incubated for 48 hrs by sulforhodamine B assay
Outline: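 NCI DTP 60-line human tumour panel. Dose-response curves were run only for ligands active in the initial 10 µM screen. GI50 (concentration giving 50% of maximal inhibition of proliferation) and TGI (concentration giving total growth inhibition) were derived from these curves.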

LOX IMVI = experiment: Growth inhibition of human LOX IMVI cells incubated for 48 hrs by sulforhodamine B assay; outline: as §2
IGROV-1 [10] = experiment: Growth inhibition of human IGROV-1 cells incubated for 48 hrs by sulforhodamine B assay; outline: as §2
786-0 [11] = experiment: Growth inhibition of human 786-0 cells incubated for 48 hrs by sulforhodamine B assay; outline: as §1
[12] = read-out: LC50 (the source's name)

Q: With Cc1cc(C)c(NC(=O)c2sc3nc4c(cc3c2N)CN(Cc2ccccc2)CC4)c(C)c1 as the compound, how does the growth at 0.01 µM (A549) read?
A: 96%

Q: What about the growth at 0.01 µM (HCT-15 [1]) of the same compound?
A: 93%

Q: And the growth at 0.01 µM (M14)?
A: 91%

Q: What about the growth at 0.01 µM (OVCAR-3) of the same compound?
A: 104%

Q: And the growth at 0.01 µM (OVCAR-8)?
A: 101%

Q: And the growth at 0.01 µM (786-0 [2])?
A: 91%

Q: And the growth at 0.01 µM (A498)?
A: 87%

Q: And the growth at 0.01 µM (DU-145)?
A: 104%

Q: What about the growth at 0.1 µM (SR) of the same compound?
A: 103%

Q: And the growth at 0.1 µM (SF-539 [3])?
A: 96%

Q: What about the growth at 0.1 µM (SNB-19) of the same compound?
A: 96%

Q: What about the growth at 0.1 µM (786-0 [4]) of the same compound?
A: 92%

Q: What about the growth at 1 µM (HOP-62) of the same compound?
A: 81%

Q: And the growth at 1 µM (COLO 205)?
A: 95%

Q: What about the growth at 1 µM (SNB-75) of the same compound?
A: 79%

Q: And the growth at 1 µM (SK-MEL-28 [5])?
A: 70%

Q: And the growth at 1 µM (UACC-62)?
A: 69%

Q: And the growth at 1 µM (IGROV-1 [6])?
A: 85%

Q: What about the growth at 1 µM (T47D) of the same compound?
A: 77%

Q: And the growth at 100 µM (NCI-H460)?
A: -25%

Q: And the growth at 100 µM (SF-539 [7])?
A: -45%

Q: And the growth at 100 µM (SK-MEL-28 [8])?
A: -30%

Q: What about the growth at 100 µM (UACC-257) of the same compound?
A: 17%

Q: And the growth at 100 µM (SK-OV-3)?
A: 16%

Q: And the growth at 100 µM (MDA-MB-231)?
A: -11%

Q: And the GI50 (CCRF-CEM)?
A: 3.16 µM

Q: And the LC50 (CCRF-CEM)?
A: > 100 µM

Q: And the TGI (CCRF-CEM)?
A: 59.7 µM

Q: And the GI50 (NCI-H226)?
A: 4.69 µM

Q: And the TGI (NCI-H226)?
A: > 100 µM

Q: And the CC50 (NCI-H226; [12])?
A: > 100 µM

Q: What about the GI50 (NCI-H522) of the same compound?
A: 1.6 µM

Q: What about the LC50 (NCI-H522) of the same compound?
A: > 100 µM

Q: And the TGI (NCI-H522)?
A: 6.83 µM

Q: What about the GI50 (HCT-116) of the same compound?
A: 2.89 µM

Q: What about the LC50 (concentration killing 50% of cells) (HCT-116) of the same compound?
A: 67.2 µM

Q: What about the TGI (HCT-116) of the same compound?
A: 16 µM

Q: And the GI50 (HCT-15 [9])?
A: 2.12 µM

Q: What about the LC50 (HCT-15 [9]) of the same compound?
A: > 100 µM

Q: And the TGI (HCT-15 [9])?
A: > 100 µM

Q: What about the GI50 (U-251) of the same compound?
A: 4.35 µM

Q: And the LC50 (concentration killing 50% of cells) (U-251)?
A: > 100 µM

Q: What about the TGI (U-251) of the same compound?
A: 24.2 µM

Q: What about the GI50 (LOX IMVI) of the same compound?
A: 5.01 µM

Q: What about the LC50 (LOX IMVI) of the same compound?
A: 50.9 µM

Q: What about the TGI (LOX IMVI) of the same compound?
A: 18.1 µM

Q: What about the GI50 (IGROV-1 [10]) of the same compound?
A: 6.54 µM

Q: What about the LC50 (IGROV-1 [10]) of the same compound?
A: > 100 µM

Q: And the TGI (IGROV-1 [10])?
A: > 100 µM

Q: And the GI50 (786-0 [11])?
A: 3.48 µM

Q: What about the TGI (786-0 [11]) of the same compound?
A: > 100 µM

Q: And the CC50 (786-0 [11]; [12])?
A: > 100 µM
